Assays:
[1] = target: 5-hydroxytryptamine receptor 1B (Homo sapiens, UniProt P28222); experiment: Displacement of [3H]5-HT binding from cloned human 5-hydroxytryptamine 1B receptor stably expressed in CHO cells.; format: cell-based
[2] = target: T1, 5-hydroxytryptamine receptor 1D (Homo sapiens, UniProt P28221); experiment: Displacement of [3H]5-HT binding to the cloned human 5-hydroxytryptamine 1D receptor stably expressed in CHO cells; format: cell-based
How it was run: (§1)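 Membranes from CHO cells stably expressing human 5-HT1D receptor were washed, pre-incubated 10 min at 37 °C, then assayed at 0.2 mg protein/mL in 50 mM Tris-HCl pH 7.7 with 4 mM CaCl2, 0.01 mM pargyline and 0.1% ascorbate. […] Filtration and counting followed; IC50 came from nonlinear regression; ≥3 experiments, geometric means.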

[3] = target: T1, 5-hydroxytryptamine receptor 1D; experiment: Stimulation of [35S]GTP-gamma-S, binding in CHO cells expressing the human 5-hydroxytryptamine 1D receptor.; format: functional, cell-based
How it was run: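 Membranes from CHO cells stably expressing human 5-HT1D were used at 40 μg protein/mL in HEPES 20 mM, NaCl 100 mM, MgCl2 10 mM, pargyline, ascorbate, pH 7.4. They were preincubated with 100 μM GDP plus compound for 20 min at 30 °C, then 15 min on ice. 100 pM [35S]GTPγS was added for 30 min at 30 °C, followed by filtration and counting. EC50 and Emax (relative to 5-HT maximum) came from nonlinear regression.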

[4] = target: T1, 5-hydroxytryptamine receptor 1D; experiment: Relative efficacy in stimulation of [35S]GTP-gamma-S, binding in CHO cells compared to 5-HT; format: functional, cell-based
[5] = target: T1, 5-hydroxytryptamine receptor 1D; experiment: Displacement of [3H]5-HT from human 5-hydroxytryptamine 1D receptor expressed in CHO cells; format: cell-based; how it was run: as §1
[6] = target: T1, 5-hydroxytryptamine receptor 1D; experiment: Displacement of [3H]5-HT binding from human 5-hydroxytryptamine 1D receptor expressed in CHO cells; format: cell-based
[7] = target: T1, 5-hydroxytryptamine receptor 1D; experiment: Stimulation of [35S]GTP-gamma-S, binding in CHO cells expressing the 5-hydroxytryptamine 1D receptor; format: functional, cell-based

Chain of 5-hydroxytryptamine receptor 1B (P28222 whole entry): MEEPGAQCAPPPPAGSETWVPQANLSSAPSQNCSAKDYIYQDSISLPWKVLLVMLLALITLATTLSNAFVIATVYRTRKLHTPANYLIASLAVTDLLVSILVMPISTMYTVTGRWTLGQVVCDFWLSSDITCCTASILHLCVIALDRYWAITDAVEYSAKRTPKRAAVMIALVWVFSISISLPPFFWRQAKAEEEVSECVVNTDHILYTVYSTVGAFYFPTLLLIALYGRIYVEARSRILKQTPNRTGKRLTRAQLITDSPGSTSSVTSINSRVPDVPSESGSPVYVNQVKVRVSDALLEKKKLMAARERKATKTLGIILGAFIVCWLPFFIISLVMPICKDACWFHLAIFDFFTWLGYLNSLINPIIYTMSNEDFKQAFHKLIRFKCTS
T1 sequence (P28221 whole entry): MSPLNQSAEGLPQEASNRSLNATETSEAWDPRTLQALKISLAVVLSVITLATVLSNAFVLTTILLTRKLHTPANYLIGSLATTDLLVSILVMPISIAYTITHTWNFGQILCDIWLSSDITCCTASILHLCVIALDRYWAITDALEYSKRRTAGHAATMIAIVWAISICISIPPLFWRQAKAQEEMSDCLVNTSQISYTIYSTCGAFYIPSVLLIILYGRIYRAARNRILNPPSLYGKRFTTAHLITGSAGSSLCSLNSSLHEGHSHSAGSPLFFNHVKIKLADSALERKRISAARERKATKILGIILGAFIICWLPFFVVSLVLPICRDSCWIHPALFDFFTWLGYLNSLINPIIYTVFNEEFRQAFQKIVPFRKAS

Row | SMILES | IC50 [1] [nM] | IC50 [2] [nM] | EC50 [3] [nM] | Relative efficacy [4] [%] | IC50 [5] [nM] | IC50 [6] [nM] | EC50 [7] [nM]
1 | NC(=O)C(c1ccccc1)N1CCN(CCCc2c[nH]c3ccc(-n4cnnc4)cc23)CC1 (stereo in doubt; 6p) [listing 1 of 2 here] |  |  |  | 77 |  |  | 
2 | c1cc2[nH]cc(CCN3CCCC3)c2cc1-n1cnnc1 |  |  |  | 120 |  |  | 
3 | NC(=O)C(c1ccccc1)N1CCN(CCCc2c[nH]c3ccc(-n4cnnc4)cc23)CC1 (stereo in doubt; 6q) [listing 1 of 2 here] |  |  |  | 61 |  |  | 
4 | N#Cc1ccc(CN2CCN(CCCc3c[nH]c4ccc(-n5cnnc5)cc34)CC2)cc1 | 130 | 0.7 | 1.1 | 71 |  |  | 
5 | Fc1ccc(CCN2CCN(CCCc3c[nH]c4ccc(-n5cnnc5)cc34)CC2)cc1 |  |  |  | 81 |  |  | 
6 | c1ccc(CN2CCN(CCCc3c[nH]c4ccc(-n5cnnc5)cc34)CC2)cc1 | 11 | 0.1 | 0.2 | 57 |  |  | 
7 | CC(CN1CCN(CCCc2c[nH]c3ccc(-n4cnnc4)cc23)CC1)c1ccccc1 (stereo not drawn) | 45 | 0.8 | 0.3 | 94 |  |  | 
8 | c1ccc(CNC[C@@H]2CCN(CCc3c[nH]c4ccc(-n5cnnc5)cc34)C2)cc1 | 37 |  |  | 102 |  | 0.6 | 
9 | Fc1ccccc1CCN1CCN(CCCc2c[nH]c3ccc(-n4cnnc4)cc23)CC1 | 98 | 0.5 | 1.4 | 80 |  |  | 
10 | c1ccc(CCN2CCN(CCCc3c[nH]c4ccc(-n5cnnc5)cc34)CC2)cc1 |  |  | 1.7 | 73 |  |  | 
11 | CC(=O)Nc1ccc(CCN2CCN(CCCc3c[nH]c4ccc(-n5cnnc5)cc34)CC2)cc1 | 260 |  | 1.8 | 85 |  |  | 
12 | Fc1cccc(CCN2CCN(CCCc3c[nH]c4ccc(-n5cnnc5)cc34)CC2)c1 | 72 | 0.5 | 1 | 88 |  |  | 
13 | Cc1noc(-c2ccc(CCN3CCN(CCCc4c[nH]c5ccc(-n6cnnc6)cc45)CC3)cc2)n1 | 46 | 6.9 |  |  |  |  | 
14 | Fc1ccc(CCN2CCN(CCCc3c[nH]c4ccc(-n5cnnc5)cc34)CC2)cc1F | 83 | 0.9 | 0.7 | 91 |  |  | 
15 | c1cncc(CCN2CCN(CCCc3c[nH]c4ccc(-n5cnnc5)cc34)CC2)c1 | 93 | 4.9 | 7.8 | 69 |  |  | 
16 | O=C1CN(CCCc2c[nH]c3ccc(-n4cnnc4)cc23)CCN1CCc1ccccc1 | 78 | 5.2 |  |  |  |  | 
17 | CN(C)CCc1c[nH]c2ccc(-n3cnnc3)cc12 |  |  |  | 115 |  |  | 
18 | O=C1CN(CCCc2c[nH]c3ccc(-n4cnnc4)cc23)CCN1Cc1ccccc1 | 282 | 6.6 | 7.5 | 85 |  |  | 
19 | CC(=O)Nc1ccc(CN2CCN(CCCc3c[nH]c4ccc(-n5cnnc5)cc34)CC2)cc1 | 56 | 2.5 | 6.1 | 78 |  |  | 
20 | CN1CCN(CCc2c[nH]c3ccc(-n4cnnc4)cc23)CC1 | 304 | 134 |  | 61 |  |  | 105
21 | FC(F)(F)c1ccc(CN2CCN(CCCc3c[nH]c4ccc(-n5cnnc5)cc34)CC2)cc1 | 282 |  |  | 82 |  | 5.2 | 11
22 | CN(C)C(=O)C(c1ccccc1)N1CCN(CCCc2c[nH]c3ccc(-n4cnnc4)cc23)CC1 (stereo not drawn) | 102 | 1 | 0.8 | 68 |  |  | 
23 | c1ccc(CCCN2CCN(CCCc3c[nH]c4ccc(-n5cnnc5)cc34)CC2)cc1 | 85 | 4.9 | 4 | 68 |  |  | 
24 | O=C1CN(Cc2ccccc2)CCN1CCCc1c[nH]c2ccc(-n3cnnc3)cc12 | 3900 | 173 |  |  |  |  | 
25 | CN1CCN(CCCCc2c[nH]c3ccc(-n4cnnc4)cc23)CC1 | 5100 | 210 |  |  |  |  | 
26 | CN1CCN(CCCc2c[nH]c3ccc(-n4cnnc4)cc23)CC1 | 309 | 33 |  | 95 |  |  | 54
27 | NC(=O)C(c1ccccc1)N1CCN(CCCc2c[nH]c3ccc(-n4cnnc4)cc23)CC1 (stereo in doubt; 6q) [listing 2 of 2 here] | 55 |  |  |  |  | 2.3 | 3.8
28 | c1cc2[nH]cc(CCCN3CCNCC3)c2cc1-n1cnnc1 | 145 | 31 |  |  |  |  | 
29 | Clc1ccc(CN2CCN(CCCc3c[nH]c4ccc(-n5cnnc5)cc34)CC2)cc1 | 59 | 0.5 | 1.2 | 63 |  |  | 

More lines, in order of falling IC50 [1], values ahead:

Row | IC50 [1] [nM] | IC50 [2] [nM] | EC50 [3] [nM] | Relative efficacy [4] [%] | IC50 [5] [nM] | IC50 [6] [nM] | EC50 [7] [nM] | SMILES
30 | 36 | 1.6 | 2 | 68 |  |  |  | c1c[nH]c(CN2CCN(CCCc3c[nH]c4ccc(-n5cnnc5)cc34)CC2)n1
31 | 27 |  | 0.3 | 70 | 1.1 |  |  | c1cc(CN2CCN(CCCc3c[nH]c4ccc(-n5cnnc5)cc34)CC2)co1
32 | 23 | 0.6 | 1 | 66 |  |  |  | c1cc(CN2CCN(CCCc3c[nH]c4ccc(-n5cnnc5)cc34)CC2)ccn1
33 | 22 | 0.3 | 0.3 | 69 |  |  |  | c1cncc(CN2CCN(CCCc3c[nH]c4ccc(-n5cnnc5)cc34)CC2)c1
34 | 20 | 0.1 | 0.3 | 77 |  |  |  | Fc1ccc(CN2CCN(CCCc3c[nH]c4ccc(-n5cnnc5)cc34)CC2)cc1
35 | 18 | 0.4 | 0.3 | 67 |  |  |  | c1ccc(CN2CCN(CCCc3c[nH]c4ccc(-n5cnnc5)cc34)CC2)nc1
36 | 18 | 0.8 | 2.3 | 97 |  |  |  | S=C1CN(CCCc2c[nH]c3ccc(-n4cnnc4)cc23)CCN1Cc1ccccc1
37 | 18 | 0.4 | 0.5 | 66 |  |  |  | c1coc(CN2CCN(CCCc3c[nH]c4ccc(-n5cnnc5)cc34)CC2)c1
38 | 17 | 0.9 | 1.7 | 103 |  |  |  | CNCC(c1ccccc1)N1CCN(CCCc2c[nH]c3ccc(-n4cnnc4)cc23)CC1 (stereo not drawn)
39 | 13 | 1 |  |  |  |  |  | CC(c1ccccc1)N1CCN(CCCc2c[nH]c3ccc(-n4cnnc4)cc23)CC1 (stereo not drawn)
40 | 13 | 1.4 |  |  |  |  |  | c1ccc(N2CCN(CCCc3c[nH]c4ccc(-n5cnnc5)cc34)CC2)cc1
41 | 13 | 0.2 | 0.2 |  |  |  |  | NC(=O)C(c1ccccc1)N1CCN(CCCc2c[nH]c3ccc(-n4cnnc4)cc23)CC1 (stereo in doubt; 6p) [listing 2 of 2 here]
42 | 9.5 | 0.7 | 0.3 | 74 |  |  |  | OCC(c1ccccc1)N1CCN(CCCc2c[nH]c3ccc(-n4cnnc4)cc23)CC1 (stereo not drawn)
43 | 7.4 | 8.8 |  |  |  |  |  | c1cc2[nH]cc(CCCN3CCOCC3)c2cc1-n1cnnc1
44 | 2.4 | 0.2 | 0.2 | 70 |  |  |  | CC(=O)Nc1cccc(CN2CCN(CCCc3c[nH]c4ccc(-n5cnnc5)cc34)CC2)c1
45 | 0.5 | 0.6 | 0.6 | 59 |  |  |  | c1cnc(N2CCN(CCCc3c[nH]c4ccc(-n5cnnc5)cc34)CC2)nc1

— ChEMBL document CHEMBL1132698, “3-(Piperazinylpropyl)indoles: selective, orally bioavailable h5-HT1D receptor agonists as potential antimigraine agents” (J Med Chem, 1999)
